Assay results from different studies.
Lines come from different studies, so protocols differ.
FLT3: Receptor-type tyrosine-protein kinase FLT3 (FLT3, Homo sapiens, UniProt P36888)
FLT3 N841I: Receptor-type tyrosine-protein kinase FLT3 (FLT3, Homo sapiens, UniProt P36888, N841I)
FLT3 R834Q: Receptor-type tyrosine-protein kinase FLT3 (FLT3, Homo sapiens, UniProt P36888, R834Q)

Cc1cnc(Nc2ccc(C(=O)N3CCC(N4CCCC4)CC3)cc2)nc1-c1cc2ccccc2s1
remaining binding (FLT3; binding; competition with immobilised ligand; 1 µM): 1.6%

COc1ccc(COc2ccc(Cc3cnc(N)nc3N)cc2OC)cc1
remaining signal (FLT3; cell-free assay; 0.5 µM): 103%

FC(F)(F)c1ccc2c(c1)nc(-c1cccnc1)n2C1CC1
remaining binding (Receptor-type tyrosine-protein kinase FLT3 (FLT3, Homo sapiens, UniProt P36888, D835Y); cell-free assay; competition with immobilised ligand; 1 µM): 100%

F[C@@H]1CCN(c2nccc(-c3cnn4ncccc34)n2)C1
remaining binding (FLT3; binding; 1 µM): 81%

COc1cc(-c2cn(C3CCc4ccccc4N(CC(F)(F)F)C3=O)nn2)ccc1-n1ccc(C)n1 (stereo not drawn)
remaining binding (FLT3 N841I; cell-free assay; competition with immobilised ligand; 1 µM): 100%

Nc1ncnc2occ(-c3ccc(NC(=O)Nc4cc(C(F)(F)F)ccc4F)cc3)c12
remaining signal (FLT3 R834Q; cell-free assay; inhibitor; 20 µM): 0%

O=C(Nc1cccnn1)N1CC(C/C=C/c2cncc(Oc3ccc(C(F)(F)F)cn3)n2)C1
remaining binding (FLT3; cell-free assay; competition with immobilised ligand; 1 µM): 100%

C[C@H]1CCN(c2nccc(-c3cnn4ncccc34)n2)C1
remaining binding (FLT3 N841I; binding; 1 µM): 100%

Cc1ccc(C(=O)NCc2ccsc2)cc1C#Cc1cn(C(C)C)c2ncnc(N)c12
activity vs control (FLT3; enzyme activity; inhibitor; 1 µM): 80%

CCCCN(CCCC)C(=O)CN1C[C@H](c2cc(OC)c3c(c2)OCO3)[C@@H](C(=O)O)[C@@H]1CC(C)(C)CCC
remaining binding (Receptor-type tyrosine-protein kinase FLT3, autoinhibited (FLT3, Homo sapiens, UniProt P36888); cell-free assay; competition with immobilised ligand; 1 µM): 76%

CN(c1nccc(-c2cnn3ncccc23)n1)C1CC1
remaining binding (Receptor-type tyrosine-protein kinase FLT3 (FLT3, Homo sapiens, UniProt P36888, D835V); binding; 1 µM): 78%

C[C@H](c1ccc(F)cc1)N(Cc1cccc(C(=O)O)c1)C(=O)c1cnc2ccccc2c1
remaining binding (Receptor-type tyrosine-protein kinase FLT3 (FLT3, Homo sapiens, UniProt P36888, ITD); cell-free assay; competition with immobilised ligand; 1 µM): 100%

O=C(NCCCN1CCOCC1)c1ccc(Nc2nccc(-c3cc4ccccc4s3)n2)cc1
remaining binding (FLT3; binding; competition with immobilised ligand; 1 µM): 61%

CC(C)(O)c1cncc(-c2nc3ccc(F)cc3n2C2CC2)c1
remaining binding (Receptor-type tyrosine-protein kinase FLT3 (FLT3, Homo sapiens, UniProt P36888, K663Q); cell-free assay; competition with immobilised ligand; 1 µM): 100%

CC(C)c1ccc(NC(=O)c2cccs2)c(-c2nc3ccccc3[nH]c2=O)c1
activity vs control (FLT3; enzyme activity; inhibitor; 1 µM): 51%

Cc1sc(C(=O)NC2COC2)cc1-n1cc(NC(=O)Nc2c(F)cccc2Cl)cn1
remaining activity (FLT3; enzyme activity; inhibitor; 10 µM): 69.1%

CCN(CC)c1ccc(C2=NNC(=O)CC2C)cc1[N+](=O)[O-] (stereo not drawn)
remaining activity (FLT3; enzyme activity; inhibitor; 10 µM): 89%

CN(C)c1nccc(-c2cnn3ncccc23)n1
remaining binding (FLT3 R834Q; binding; 1 µM): 100%

Cc1ccc(C(=O)Nc2ccc(CN3CCN(C)CC3)c(C(F)(F)F)c2)cc1C#Cc1cnc2cccnn12
remaining activity (FLT3 N841I; enzyme activity; inhibitor; 23.5 nM): 0%

N[C@H]1CCN(c2nccc(-c3cnn4ncccc34)n2)C1
remaining binding (FLT3; binding; 1 µM): 99%

CCS(=O)(=O)c1cc2cc(C[C@@](O)(CC(C)(C)c3ccc(F)cc3C(N)=O)C(F)(F)F)[nH]c2cn1
remaining binding (Receptor-type tyrosine-protein kinase FLT3 (FLT3, Homo sapiens, UniProt P36888, D835V/ITD); cell-free assay; competition with immobilised ligand; 1 µM): 73%
